What was measured:
HIV‐2 = assay type: cell-based; settings: CEM-TK(-), read-out: EC50 CEM/TK− HIV‐1
Method in brief: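 CEM/TK⁻ cells (~3×10⁵ cells/mL) were infected with HIV‑1(III_B) or HIV‑2(ROD) at 100 CCID₅₀/mL and cultured with serial dilutions of test compound. After 4–5 days at 37 °C in humidified CO₂, giant (syncytium) cell formation was scored microscopically. EC50 is the concentration that halves giant cell formation. Values are mean ±SD of n=2–3 independent experiments.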

[1] = Cytotoxicity: inhibition of CD4+ T-cell; assay type: cell-based; settings: human, CEM/0 cells (CD4+ T cells)
[2] = symmetric TriPPPro-compounds, PB pH 7.3; cited from earlier work
[3] = previous work; cited from earlier work

Row | Compound | EC50 (HIV‐2) [µM] | CC50 [1] [µM] | half-life in PB (t1/2) [2] [h] | half-life in CEM/0 cell extracts (t1/2) [3] [h]
1 | Cc1cn([C@H]2C=C[C@@H](CO)O2)c(=O)[nH]c1=O [d4T 1, 3'‐deoxy‐2',3'‐didehydrothymidine] | > 50 | > 50 |  | 
2 | CCCCCCCCCC(=O)Oc1ccc(COP(=O)(OCc2ccc(OC(=O)CCCCCCCCC)cc2)OP(=O)(O)OP(=O)(O)OC[C@@H]2C=C[C@H](n3cc(C)c(=O)[nH]c3=O)O2)cc1 [γ‐(AB−C9,AB−C9)‐d4TTP] |  |  | 44 | 2.8
3 | γ‐(AB−C4,AB−C4)‐d4TTP |  |  | 22 | 0.43

From paper PMC7894357 (Chemmedchem, 2020)
